From ChEMBL document CHEMBL4732211, “Multifunctional agents based on benzoxazolone as promising therapeutic drugs for diabetic nephropathy” (Eur J Med Chem, 2021)
Activity calls are given as the source filed them. The calls are words filed in the database; no cut-off is given here.

Experiments:
[1] = biological target: Aldo-keto reductase family 1 member B1 (Rattus norvegicus, UniProt P07943); experiment: Inhibition of Wistar rat lens ALR2 assessed as reduction in NADPH oxidation using D,L-glyceraldehyde and NADPH as substrate preincubated for 10 mins followed by substrate addition and measured for 4 mins by spectrophotometric analysis; assay type: tissue-based
[2] = biological target: Aldo-keto reductase family 1 member A1 (Rattus norvegicus, UniProt P51635); experiment: Inhibition of Wistar rat kidney ALR1 assessed as reduction in NADPH oxidation using sodium D-glucuronate and NADPH as substrate preincubated for 10 mins followed by substrate addition and measured for 4 mins by spectrophotometric analysis; assay type: tissue-based
Rattus norvegicus = species on record: Rattus norvegicus; experiment: Selectivity index, ratio of IC50 for Wistar rat kidney ALR1 to IC50 for Wistar rat lens ALR2
Method in brief: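 Aldose reductases (ALR2, ALR1) prepared from Wistar rats (200-250 g). NADPH loss followed at 340 nm for 4 min after substrate start, following 10 min preincubation. ALR2: pH 6.2 phosphate, 30 °C, NADPH 0.10 mM, D,L-glyceraldehyde 10 mM. ALR1: pH 7.2, 37 °C, NADPH 0.12 mM, D-glucuronate 20 mM. 0.5% DMSO; non-enzymatic rate subtracted. IC50 from log dose-response with ≥3 concentrations (20-80% inhibition), triplicate.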

[3] = Antioxidant activity assessed as DPPH radical scavenging activity at 10 uM after 30 mins by spectrophotometric analysis; assay type: functional
Method in brief: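 DPPH in methanol (1 mL, 0.025 mg/mL) plus methanol 1.9 mL and compound in methanol, final 100, 50 and 10 µM; absorbance at 517 nm. Scavenging % = 1 − (A_sample − A_blank)/A_control, where the blank is compound without DPPH. Trolox reference.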

Mus musculus [4] = experiment: Inhibition of polyol pathway in STZ-induced Kunming mouse model of diabetes assessed as decrease in sorbitol level in kidney cortex at 80 mg/kg, po administered daily via gavage for 8 weeks and measured at 6 hrs post-final drug dose by fluorospectrophotometric analysis; assay type: functional
Mus musculus [5] = experiment: Antioxidant activity in STZ-induced diabetic Kunming mouse assessed as reduction in liver MDA level at 80 mg/kg, po administered daily via gavage for 8 weeks and measured at 6 hrs post-final drug dose relative to STZ-treated group; assay type: functional; conditions: 1344 h
Mus musculus [6] = experiment: Reno-protective activity in STZ-induced Kunming mouse model of diabetes assessed as reduction in albumin to creatinine ratio at 80 mg/kg, po administered daily via gavage for 8 weeks; assay type: functional
Mus musculus [7] = experiment: Antidiabetic activity in STZ-induced Kunming mouse model of diabetes assessed as reduction in blood glucose level at 80 mg/kg, po administered QD via gavage for 4 weeks and measured at week 2 to 4; assay type: functional, organism-based; conditions: time 2-4 weeks
Mus musculus [8] = experiment: Reno-protective activity in STZ-induced Kunming mouse model of diabetes assessed as reduction in urinary total protein excretion at 80 mg/kg, po administered daily via gavage for 8 weeks and measured at week 4 relative to control; assay type: functional
Mus musculus [9] = experiment: Reno-protective activity in STZ-induced Kunming mouse model of diabetes assessed as reduction in urinary total protein excretion at 80 mg/kg, po administered daily via gavage for 8 weeks and measured at week 6 relative to control; assay type: functional
Mus musculus [10] = experiment: Reno-protective activity in STZ-induced Kunming mouse model of diabetes assessed as reduction in urinary total protein excretion at 80 mg/kg, po administered daily via gavage for 8 weeks and measured at week 8 relative to control; assay type: functional

Aldo-keto reductase family 1 member A1, sequence (P51635 whole entry, looked up): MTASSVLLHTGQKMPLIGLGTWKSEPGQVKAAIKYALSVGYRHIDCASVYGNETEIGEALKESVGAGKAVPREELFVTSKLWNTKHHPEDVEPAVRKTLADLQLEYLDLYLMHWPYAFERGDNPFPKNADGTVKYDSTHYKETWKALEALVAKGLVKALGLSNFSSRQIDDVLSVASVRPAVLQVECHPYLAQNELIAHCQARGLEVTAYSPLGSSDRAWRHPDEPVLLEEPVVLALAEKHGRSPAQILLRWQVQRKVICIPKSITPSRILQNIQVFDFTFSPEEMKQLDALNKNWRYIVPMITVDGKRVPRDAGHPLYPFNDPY

IC50 [1] [µM] | IC50 [2] [µM] | Ratio IC50 (Rattus norvegicus) | SMILES | further results
0.0754 | 6.2 | 82 | O=C(O)Cn1c(=O)oc2c(-c3ccc(-c4ccccc4)cc3)cccc21 | –
55 | 363 | 6.6 | O=C(O)Cn1c(=O)oc2cccc(/C=C/c3ccccc3)c21 | –
0.0106 | 6.3 | 594 | COc1ccc(/C=C/c2cccc3c2oc(=O)n3CC(=O)O)cc1 | –
0.143 | 2880 | 20100 | O=C(O)Cn1c(=O)oc2c(/C=C/c3ccc(C(F)(F)F)cc3)cccc21 | –
0.0454 | 0.79 | 17 | O=C(O)Cn1c(=O)oc2c(/C=C/c3ccc(O)c(O)c3)cccc21 | Activity [3]: 22.7%
0.0657 | 2.57 | 39 | O=C(O)Cn1c(=O)oc2cc(/C=C/c3ccccc3)ccc21 | –
0.0338 | 29.5 | 873 | COc1ccc(/C=C/c2cccc3c2oc(=O)n3CC(=O)O)cc1OC | –
0.0465 | 575 | 12400 | O=C(O)Cn1c(=O)oc2cc(/C=C/c3ccc(O)cc3)ccc21 | –
0.0547 | 1700 | 31000 | O=C(O)Cn1c(=O)oc2c(/C=C/c3ccccc3)cccc21 | –
0.0348 | 67.6 | 1940 | O=C(O)Cn1c(=O)oc2c(/C=C/c3ccc(O)cc3)cccc21 | Activity [3]: 22.7%
0.149 | 447 | 3000 | O=C(O)Cn1c(=O)oc2c(-c3ccccc3)cccc21 | –
0.226 | 17.4 | 77 | O=C(O)Cn1c(=O)oc2ccc(/C=C/c3ccccc3)cc21 | –
0.0245 | 30.9 | 1260 | O=C(O)Cn1c(=O)oc2c(-c3ccc(CO)cc3)cccc21 | –
0.0238 | 1.05 | 44 | COc1ccc(-c2cccc3c2oc(=O)n3CC(=O)O)cc1 | –

Further lines, the compound ahead of its results:

SMILES | IC50 [1] [µM] | IC50 [2] [µM] | Ratio IC50 (Rattus norvegicus) | further results
COc1ccc(CCc2cccc3c2oc(=O)n3CC(=O)O)cc1 | 0.125 | 174 | 1390 | –
COc1cc(CCc2cccc3c2oc(=O)n3CC(=O)O)ccc1O | 0.0901 | 15.5 | 172 | Activity [3]: 22.7%
O=C(O)Cn1c(=O)oc2c(-c3ccc(-c4ccc5ccccc5c4)cc3)cccc21 | 0.023 | 8.9 | 387 | –
CC(/C=C1\SC(=S)N(CC(=O)O)C1=O)=C\c1ccccc1 | – | – | – | inhibition (Mus musculus [4]): Active; inhibition in vivo at 80 mg/kg (Mus musculus [5]): 65%; Activity (Mus musculus [6]): inactive; Activity (Mus musculus [7]): inactive; Activity (Mus musculus [8]; time 4.0 weeks): inactive; Activity (Mus musculus [9]; time 6.0 weeks): inactive; Activity (Mus musculus [10]): inactive
COc1ccc(-c2cccc3c2oc(=O)n3CC(=O)O)cc1OC | 0.0635 | 32.4 | 510 | –
O=C(O)Cn1c(=O)oc2c(-c3ccc(O)c(O)c3)cccc21 | 0.387 | 6.6 | 17 | Activity [3]: 61.7%
CC(C)(C)c1ccc(-c2cccc3c2oc(=O)n3CC(=O)O)cc1 | 0.0212 | 174 | 8200 | –
CN(C)C(=N)NC(=N)N [METFORMIN] | – | – | – | inhibition (Mus musculus [4]): inactive; inhibition in vivo at 80 mg/kg (Mus musculus [5]): 43%; inhibition (Mus musculus [6]): Active; inhibition in vivo at 80 mg/kg (Mus musculus [8]; 672 h, time 4 weeks): 6%; inhibition in vivo at 80 mg/kg (Mus musculus [9]; 1008 h, time 6 weeks): 41%; inhibition in vivo at 80 mg/kg (Mus musculus [10]; 1344 h): 18%
O=C(O)Cn1c(=O)oc2c(-c3ccc(C(F)(F)F)cc3)cccc21 | 0.0097 | 14.4 | 1480 | –
O=C(O)Cn1c(=O)oc2c(-c3ccc(-c4cccc5ccccc45)cc3)cccc21 | 0.0224 | 45.7 | 2040 | –
COc1ccc(-c2cccc3c2oc(=O)n3CC(=O)O)c(OC)c1 | 0.0855 | 72.4 | 847 | –
